Measurements published in ChEMBL document CHEMBL3124759, “Synthesis, nicotinic acetylcholine receptor binding, and antinociceptive properties of 2'-fluoro-3'-(substituted pyridinyl)-7-deschloroepibatidine analogues” (J Med Chem, 2014).

Legend:
[1] = biological target: Neuronal acetylcholine receptor; alpha3/beta4 (Rattus norvegicus) (UniProt P04757+P12392); assay: Agonist activity at rat alpha3beta4 nAChR expressed in Xenopus laevis oocytes assessed as stimulation of acetylcholine-induced current at 100 uM by two-electrode voltage clamp electrophysiological analysis relative to acetylcholine; assay type: cell-based
Method in brief: (§1)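 Rat receptors expressed in Xenopus oocytes, two-electrode voltage clamp. Current evoked by 100 µM test compound was compared with the mean of three preceding ACh applications. The response was expressed as a percentage of the maximal ACh response.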

Mus musculus [2] = assay: Inhibition of nicotine-induced antinociception in mouse at 100 ug/kg, sc after 5 mins by hot plate test relative to control; assay type: functional
Mus musculus [3] = assay: Inhibition of nicotine-induced antinociception in mouse at 100 ug/kg, sc after 5 mins by tail flick test relative to control; assay type: functional
Mus musculus [4] = assay: Effect on hypothermia in sc dosed mouse after 30 mins; assay type: functional; settings: 0.5 h
[5] = biological target: T1, Neuronal acetylcholine receptor; alpha4/beta2 (Rattus norvegicus) (UniProt P09483+P12390); assay: Agonist activity at rat alpha4beta2 nAChR expressed in Xenopus laevis oocytes assessed as stimulation of acetylcholine-induced current at 100 uM by two-electrode voltage clamp electrophysiological analysis relative to acetylcholine; assay type: cell-based; method in brief: as §1
[6] = biological target: Neuronal acetylcholine receptor subunit alpha-7 (Rattus norvegicus) (UniProt Q05941); assay: Agonist activity at rat alpha7 nAChR expressed in Xenopus laevis oocytes assessed as stimulation of acetylcholine-induced current at 100 uM by two-electrode voltage clamp electrophysiological analysis relative to acetylcholine; assay type: cell-based; method in brief: as §1
Sequence of Neuronal acetylcholine receptor subunit alpha-7 (Rattus norvegicus) (Q05941 whole entry): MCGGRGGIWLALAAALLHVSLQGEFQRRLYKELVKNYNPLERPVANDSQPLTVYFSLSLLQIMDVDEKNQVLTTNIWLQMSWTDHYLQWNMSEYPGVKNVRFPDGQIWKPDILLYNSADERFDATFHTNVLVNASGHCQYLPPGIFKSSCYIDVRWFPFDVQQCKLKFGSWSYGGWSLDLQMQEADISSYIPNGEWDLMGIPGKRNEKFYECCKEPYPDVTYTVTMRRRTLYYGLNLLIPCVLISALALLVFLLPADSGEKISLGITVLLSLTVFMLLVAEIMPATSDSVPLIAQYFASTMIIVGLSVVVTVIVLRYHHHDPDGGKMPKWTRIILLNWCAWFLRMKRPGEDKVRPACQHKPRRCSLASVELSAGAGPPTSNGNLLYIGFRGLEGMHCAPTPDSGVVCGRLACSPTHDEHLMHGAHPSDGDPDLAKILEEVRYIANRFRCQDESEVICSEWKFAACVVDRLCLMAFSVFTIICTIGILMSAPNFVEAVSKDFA

Mus musculus [7] = assay: Effect on spontaneous activity in sc dosed mouse after 5 mins; assay type: functional
Mus musculus [8] = assay: Inhibition of nicotine-induced antinociception in mouse at 10000 ug/kg, sc after 5 mins by hot plate test relative to control; assay type: functional
Rattus norvegicus = organism: Rattus norvegicus; assay: Selectivity ratio of IC50 for rat alpha7 nAChR to IC50 for rat alpha4beta2 nAChR
Mus musculus [9] = assay: Antinociceptive activity in mouse at 10 mg/kg, sc after 5 mins by tail flick test relative to control; assay type: functional; settings: route subcutaneous
Mus musculus [10] = assay: Inhibition of nicotine-induced antinociception in sc dosed mouse after 5 mins by hot plate test; assay type: functional
[11] = biological target: T1, Neuronal acetylcholine receptor; alpha4/beta2 (Rattus norvegicus); assay: Antagonist activity at rat alpha4beta2 nAChR expressed in Xenopus laevis oocytes assessed as inhibition of acetylcholine-induced current at 100 uM by two-electrode voltage clamp electrophysiological analysis relative to acetylcholine; assay type: cell-based
Mus musculus [12] = assay: Antinociceptive activity in mouse at 10 mg/kg, sc by hot plate test relative to control; assay type: functional; settings: route subcutaneous
[13] = biological target: Neuronal acetylcholine receptor; alpha3/beta4 (Rattus norvegicus, UniProt P04757+P12392); assay: Agonist activity at rat alpha3beta4 nAChR expressed in Xenopus laevis oocytes assessed as stimulation of acetylcholine-induced current by two-electrode voltage clamp electrophysiological analysis; assay type: cell-based
Sequence of Neuronal acetylcholine receptor; alpha3/beta4 (P04757 whole entry): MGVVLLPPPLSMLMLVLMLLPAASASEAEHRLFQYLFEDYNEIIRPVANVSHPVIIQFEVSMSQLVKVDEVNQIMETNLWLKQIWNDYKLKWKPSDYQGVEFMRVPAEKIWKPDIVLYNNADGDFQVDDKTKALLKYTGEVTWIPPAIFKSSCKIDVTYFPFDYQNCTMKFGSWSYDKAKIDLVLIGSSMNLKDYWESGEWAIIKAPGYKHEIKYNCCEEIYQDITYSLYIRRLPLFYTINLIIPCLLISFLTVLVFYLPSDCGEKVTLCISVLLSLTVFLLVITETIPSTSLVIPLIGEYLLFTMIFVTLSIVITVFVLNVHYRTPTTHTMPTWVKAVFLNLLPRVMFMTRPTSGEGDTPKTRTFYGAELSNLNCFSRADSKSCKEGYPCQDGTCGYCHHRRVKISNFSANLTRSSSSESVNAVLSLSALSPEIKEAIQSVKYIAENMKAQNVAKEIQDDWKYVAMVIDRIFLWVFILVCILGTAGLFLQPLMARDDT
Sequence of Neuronal acetylcholine receptor; alpha3/beta4 (P12392 whole entry): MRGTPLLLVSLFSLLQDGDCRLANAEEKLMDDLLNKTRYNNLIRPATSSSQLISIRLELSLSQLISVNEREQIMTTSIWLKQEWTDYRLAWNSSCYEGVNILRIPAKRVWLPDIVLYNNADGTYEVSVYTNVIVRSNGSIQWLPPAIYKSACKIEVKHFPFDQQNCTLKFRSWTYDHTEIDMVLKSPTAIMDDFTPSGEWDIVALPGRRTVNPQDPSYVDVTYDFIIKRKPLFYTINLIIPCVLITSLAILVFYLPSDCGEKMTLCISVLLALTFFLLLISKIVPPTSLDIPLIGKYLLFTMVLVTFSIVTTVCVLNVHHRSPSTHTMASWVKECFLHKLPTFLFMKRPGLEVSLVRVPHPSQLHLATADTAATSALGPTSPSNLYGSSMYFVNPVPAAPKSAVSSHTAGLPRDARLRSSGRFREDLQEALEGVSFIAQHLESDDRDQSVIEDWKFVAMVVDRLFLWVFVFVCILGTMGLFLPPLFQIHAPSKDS

Mus musculus [14] = assay: Inhibition of nicotine-induced antinociception in sc dosed mouse after 5 mins by tail flick test; assay type: functional
[15] = biological target: Neuronal acetylcholine receptor; alpha4/beta2 (Rattus norvegicus, UniProt P09483+P12390); assay: Antagonist activity at rat alpha4beta2 nAChR expressed in Xenopus laevis oocytes assessed as inhibition of acetylcholine-induced current by two-electrode voltage clamp electrophysiological analysis; assay type: cell-based
Sequence of Neuronal acetylcholine receptor; alpha4/beta2 (P09483 whole entry): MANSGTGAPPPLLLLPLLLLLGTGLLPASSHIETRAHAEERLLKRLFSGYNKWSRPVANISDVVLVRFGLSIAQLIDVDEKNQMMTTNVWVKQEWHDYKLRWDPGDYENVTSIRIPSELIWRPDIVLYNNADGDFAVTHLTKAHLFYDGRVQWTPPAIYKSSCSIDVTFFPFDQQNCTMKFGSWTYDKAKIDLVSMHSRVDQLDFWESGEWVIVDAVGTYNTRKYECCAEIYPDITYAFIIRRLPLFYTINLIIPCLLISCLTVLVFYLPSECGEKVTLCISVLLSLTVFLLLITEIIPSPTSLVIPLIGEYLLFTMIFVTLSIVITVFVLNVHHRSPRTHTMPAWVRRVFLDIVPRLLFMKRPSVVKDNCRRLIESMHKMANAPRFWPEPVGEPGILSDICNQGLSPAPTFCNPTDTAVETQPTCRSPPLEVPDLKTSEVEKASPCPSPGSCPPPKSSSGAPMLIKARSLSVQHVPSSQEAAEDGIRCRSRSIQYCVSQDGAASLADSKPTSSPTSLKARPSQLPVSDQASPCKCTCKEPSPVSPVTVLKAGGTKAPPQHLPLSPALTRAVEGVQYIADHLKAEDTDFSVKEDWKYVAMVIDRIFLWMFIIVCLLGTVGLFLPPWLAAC
Sequence of Neuronal acetylcholine receptor; alpha4/beta2 (P12390 whole entry): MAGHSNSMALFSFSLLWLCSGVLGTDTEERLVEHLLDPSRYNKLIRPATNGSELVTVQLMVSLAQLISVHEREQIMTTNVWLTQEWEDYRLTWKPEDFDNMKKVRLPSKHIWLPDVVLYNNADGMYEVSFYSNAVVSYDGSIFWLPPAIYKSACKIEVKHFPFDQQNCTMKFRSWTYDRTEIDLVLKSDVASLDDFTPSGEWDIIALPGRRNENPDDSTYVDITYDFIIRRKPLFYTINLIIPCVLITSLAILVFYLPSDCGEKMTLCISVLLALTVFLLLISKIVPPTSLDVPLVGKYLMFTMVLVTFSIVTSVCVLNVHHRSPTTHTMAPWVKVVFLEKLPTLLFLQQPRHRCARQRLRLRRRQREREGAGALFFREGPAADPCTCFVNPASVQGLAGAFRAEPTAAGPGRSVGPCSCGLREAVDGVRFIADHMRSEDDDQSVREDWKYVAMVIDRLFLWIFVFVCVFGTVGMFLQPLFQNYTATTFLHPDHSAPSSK
Method in brief: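 Two-electrode voltage clamp on rat α4β2, α3β4 or α7 nAChRs expressed in Xenopus oocytes. Compounds were tested across a concentration range to build concentration-inhibition curves. Data were fitted to I = Imax/[1+(IC50/X)^n] to derive IC50 and Hill coefficient.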

[16] = biological target: Neuronal acetylcholine receptor subunit alpha-7 (Rattus norvegicus) (UniProt Q05941); assay: Antagonist activity at rat alpha7 nAChR expressed in Xenopus laevis oocytes assessed as inhibition of acetylcholine-induced current at 100 uM by two-electrode voltage clamp electrophysiological analysis relative to acetylcholine; assay type: cell-based
Mus musculus [17] = assay: Inhibition of nicotine-induced antinociception in mouse at 1000 ug/kg, sc after 5 mins by hot plate test relative to control; assay type: functional
Mus musculus [18] = assay: Antinociceptive activity in sc dosed mouse by hot plate test; assay type: functional
Mus musculus [19] = assay: Antinociceptive activity in sc dosed mouse after 5 mins by tail flick test; assay type: functional

## Fc1ccc(-c2cc([C@H]3C[C@H]4CC[C@H]3N4)cnc2F)cn1 (racemic)
[1]
  Emax: 9%
Mus musculus [2]
  inhibition in vivo at 0.1 mg/kg: 1%
Mus musculus [3]
  inhibition in vivo at 0.1 mg/kg: 1%

## CN1CCC[C@H]1c1cccnc1 [NICOTINE]
Mus musculus [4]
  ED50: 1 mg/kg
[1]
  Emax: 37%
[5]
  Emax: 40%
[6]
  Emax: 43%
Mus musculus [7]
  ED50: 0.5 mg/kg

## COc1cc(-c2cc([C@H]3C[C@H]4CC[C@H]3N4)cnc2F)ccn1 (racemic)
Mus musculus [8]
  inhibition in vivo at 10 mg/kg: 40%

## O=[N+]([O-])c1ccc(-c2cc([C@H]3C[C@H]4CC[C@H]3N4)cnc2F)cc1 (racemic)
Mus musculus [4]
  ED50: 0.21 mg/kg
Rattus norvegicus
  Ratio IC50: 10
Mus musculus [7]
  ED50: 0.22 mg/kg
Mus musculus [9]
  Activity: 5%

## c1cnc2cc3c(cc2n1)[C@@H]1CNC[C@H]3C1 [VARENICLINE]
Mus musculus [4]
  ED50: 2.8 mg/kg
Mus musculus [10]
  AD50: 470 µg/kg
[1]
  Emax: 66%
[11]
  Imax: 38%
Mus musculus [12]
  Activity: 10%
[5]
  Emax: 13%
[6]
  Emax: 74%
Mus musculus [7]
  ED50: 2.1 mg/kg
Mus musculus [9]
  Activity: 11%
[13]
  EC50: 55 µM
Mus musculus [14]
  AD50: 0.2 µg/kg
[15]
  IC50: 200 nM

## O=[N+]([O-])c1cccc(-c2cc(C3CC4CCC3N4)cnc2F)c1 (racemic)
Mus musculus [12]
  Activity: 20%
Mus musculus [7]
  ED50: 6.5 mg/kg
Mus musculus [9]
  Activity: 3%

## Nc1ccc(-c2cc([C@H]3C[C@H]4CC[C@H]3N4)cnc2F)cn1 (racemic)
[16]
  Imax: 50%

## Nc1cc(-c2cc([C@H]3C[C@H]4CC[C@H]3N4)cnc2F)ccn1 (racemic)
[6]
  Emax: 10%

## Fc1ncc(C2CC3CCC2N3)cc1-c1cccnc1 (racemic)
Mus musculus [17]
  inhibition in vivo at 1 mg/kg: 10%
[6]
  Emax: 7%

## COc1ccc(-c2cc([C@H]3C[C@H]4CC[C@H]3N4)cnc2F)cn1 (racemic)
Mus musculus [2]
  inhibition in vivo at 0.1 mg/kg: 0%

## Clc1ccc(C2CC3CCC2N3)cn1 (centres undefined) [EPIBATIDINE]
[1]
  Emax: 97%
Mus musculus [18]
  ED50: 4 µg/kg
Mus musculus [19]
  ED50: 6 µg/kg
[5]
  Emax: 131%
[6]
  Emax: 150%
Mus musculus [7]
  ED50: 0.001 mg/kg
